The list is not random: actives were taken first. Their share in the collection is about 3.8%.
Kir21 inh = inhibitors of mouse Kir2.1 inward-rectifier potassium channel; Inward rectifier potassium channel 2 (Mus musculus), P35561; HEK293-Kir2.1, FluxOR thallium flux fluorescence; hits give low values; B-score at 10 µM; actives 0.85% (n = 310,000);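 active = fluorescence ratio B-score at or below minus 3 SD of library scores, with starting-brightness B-score within 2 SD, cut at about -4.2 in these data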;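 note: channel flux triggered by added potassium and thallium sulfate stimulus; B-score of peak minus minimum fluorescence over baseline after thallium stimulus; more negative B-score means stronger Kir2.1 block with less thallium influx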
KCNK9 block = KCNK9 potassium channel inhibitors, primary screen, HEK293 cells, thallium flux. FluxOR thallium flux fluorescence; hits give low values. B-score at 10 µM. actives 1.2% (n = 310,000). AID 488922, 2010;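 active = ratio B-score over 3 SD below the library mean, with starting fluorescence within 5 SD of its mean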;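 note: negative B-score means less thallium flux so channel inhibition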
KCNK3 block = human KCNK3 channel inhibitors, primary screen, CHO cells, FluxOR thallium flux, B-score; Potassium channel subfamily K member 3 (Homo sapiens), O14649; AID 602410, 2012; B-score at 10 µM; actives 0.84% (n = 340,000); FluxOR fluorescence; hits give low values;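 active = B-score under library mean minus 4 SD, starting fluorescence ratio at most library mean plus 5 SD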;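 note: more negative B-score means stronger inhibition of thallium flux through KCNK3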
hERG rescue = hERG rescue from dofetilide block, primary screen, cell-based, CHO-hERG, FluxOR thallium flux, dofetilide IC70; actives 0.51% (n = 310,000); AID 1511, 2009; activation (rescue from dofetilide block), less the hit threshold, % at 10 µM; Voltage-gated inwardly rectifying potassium channel KCNH2 (Homo sapiens), Q12809; dofetilide IC70 present;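 active = activation above the mean of controls blocked by dofetilide plus 5 SD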;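 note: thallium influx through hERG after potassium depolarization seen as dye fluorescence rise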
KCNQ1 act = potentiators or activators of KCNQ1 channel, primary screen, cell-based, thallium flux, high-throughput; actives 0.35% (n = 310,000); B-score at 10 µM; CHO-K1 KCNQ1, thallium flux FluxOR fluorescence; hits give high values; AID 2648, 2010;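 active = fluorescence ratio B-score, a plate-corrected score, at least three library SD, with initial intensity B-score within 5 SD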
Target sequence (P51787 whole entry, looked up): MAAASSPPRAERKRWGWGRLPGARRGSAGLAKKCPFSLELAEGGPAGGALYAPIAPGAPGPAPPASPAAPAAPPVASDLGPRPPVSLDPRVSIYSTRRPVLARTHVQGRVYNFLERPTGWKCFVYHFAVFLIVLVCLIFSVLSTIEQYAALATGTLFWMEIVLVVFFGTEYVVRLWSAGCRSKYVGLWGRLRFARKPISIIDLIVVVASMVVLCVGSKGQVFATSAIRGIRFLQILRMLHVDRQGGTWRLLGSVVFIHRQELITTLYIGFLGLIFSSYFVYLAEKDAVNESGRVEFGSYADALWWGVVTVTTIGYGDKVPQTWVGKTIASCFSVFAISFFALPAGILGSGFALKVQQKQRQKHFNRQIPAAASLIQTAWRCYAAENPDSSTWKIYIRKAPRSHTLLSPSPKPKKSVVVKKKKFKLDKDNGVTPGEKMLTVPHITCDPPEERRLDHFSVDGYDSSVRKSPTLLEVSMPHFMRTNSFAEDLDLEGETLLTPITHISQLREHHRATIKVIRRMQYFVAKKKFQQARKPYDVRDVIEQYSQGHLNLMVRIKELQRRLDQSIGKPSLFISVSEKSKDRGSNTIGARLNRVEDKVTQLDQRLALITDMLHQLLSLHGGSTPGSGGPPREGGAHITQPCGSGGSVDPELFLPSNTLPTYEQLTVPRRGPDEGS
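Medium – assay buffer, equal DMSO in all wells · Material – CHO-K1 cell line with stable KCNQ1 potassium channel expression · Signal – kinetic FluxOR thallium fluorescence, 10-s 1-Hz baseline, 110-s post-stimulus read · Compound – single concentration per compound, DMSO matched to controls · Schedule – 37 °C overnight plating, 90-min dark dye load, 20-min compound pretreatment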
KCNQ1 inh = inhibitors of human KCNQ1 channel, primary screen, cell-based, thallium flux, high-throughput. Potassium voltage-gated channel subfamily KQT member 1 (Homo sapiens), P51787. CHO-K1 KCNQ1, FluxOR thallium flux fluorescence; hits give high values. B-score at 10 µM. actives 1.3% (n = 310,000);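 active = compounds whose thallium flux B-score, printed positive for inhibition, exceeds three library SD while starting fluorescence stays within three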;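 note: channel opened by potassium depolarization with thallium stimulus after 20 min compound exposure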
KCNK9 inh conf = KCNK9 potassium channel inhibitors, confirmation, HEK293 cells, thallium flux, duplicate; inhibition, % at 10 µM; shares compounds with KCNK9 block; actives 43% (n = 4,900); FluxOR thallium flux fluorescence;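 active = thallium signal inhibited by more than 5 SD of the compound-free buffer control wells, on both duplicate plates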;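 note: 0% = assay buffer control wells without compound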
Kir21 sel = mouse Kir2.1 channel inhibition, confirmation, selectivity assay for KCNK9 modulator project, cell-based, HEK293, thallium flux; inhibition, % at 10 µM; actives 4% (n = 4,900); shares compounds with KCNK9 block; Kir2.1 cells, FluxOR thallium flux fluorescence;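 active = thallium signal drop more than 5 SD beyond the mean of the no-compound control wells, seen in both duplicate plates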;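 note: signal is fluorescence rise after thallium addition divided by baseline fluorescence; plate controls were assay buffer only for no effect and full block by chlorpromazine control for full effect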
HEK293 Tl ctr = thallium flux in non-induced HEK293 cells, confirmation, counter-screen for KCNK9 inhibitor project, cell-based, second counter screen, non-induced KCNK9-HEK293. actives 40% (n = 4,900). shares compounds with KCNK9 block. AID 492997, 2010. FluxOR thallium flux. inhibition, % at 10 µM;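 active = thallium signal drop beyond 5 SD of the untreated control mean, on both duplicate plates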;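 note: plate controls were buffer only IC0 wells for no effect and SID17386958 at its maximal inhibitory level for full effect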
The depositor's hits bear a star; i = inactive; . = no result shown.

SMILES	Kir21 inh	KCNK9 block	KCNK3 block	hERG rescue	KCNQ1 act	KCNQ1 inh	KCNK9 inh conf	Kir21 sel	HEK293 Tl ctr
CCSc1nc(C(F)(F)F)cc(=O)n1-c1ccccc1	-2.77	i	i	-15.1	i	i	.	.	.
Cn1c(-c2ccc(C=O)s2)nc2c3ccccc3c3ccccc3c21	-1.62	-10.3*	i	-4.7	i	7*	33.0%*	i	72.0%*
CC(C)CC(=O)c1c[nH]c(C(=O)NCc2ccc(F)cc2)c1	-1.5	i	i	-4.3	i	i	.	.	.
O=C(OCc1ccc(Cl)cc1)c1ccccc1C(=O)c1ccccc1	-2.66	-11.9*	i	-9.4	i	i	52.5%*	33.5%*	49.0%*
O=C(NCC1CC1)c1onc(CSc2ccc(F)cc2)c1C(=O)NCC1CC1	-1.32	i	i	-3.2	i	i	.	.	.
CCSc1nc(N2CCCCC2)c2c(c1C#N)CCCC2	0.11	-12.5*	i	-12.5	i	i	57.0%*	i	45.5%*
O=c1c2ccccc2nc(/C=C/c2cccnc2)n1CCc1ccccc1	-0.72	-9.34*	i	-13.0	i	i	i	i	27.0%*
CC(SC1=Nc2ccccc2C2CC=NN12)C(=O)NC1(C#N)CCCCC1 (stereo not given)	-4.59*	-10.1*	i	-16.8	i	i	46.5%*	i	42.5%*
COC(=O)c1sccc1NC(=O)CSc1ccccc1NS(=O)(=O)c1ccc(Cl)cc1	0.27	i	i	-1.0	i	i	.	.	.
COc1ccc([N+](=O)[O-])cc1NC(=O)C(C)c1ccccc1 (stereo not given)	0.68	i	i	-0.2	i	i	.	.	.
Cc1ccc2oc(C(=O)N(Cc3ccc(N(C)C)cc3)CC3CCCO3)c(C)c2c1 (stereo not given)	-0.35	i	i	-9.6	i	i	i	i	i
COC(=O)CCC(=O)N1CCCC(C(=O)c2ccc(Cl)cc2C)C1 (stereo not given)	0.28	i	i	-3.2	i	i	.	.	.
CC(C)C(OC(=O)c1ccccc1)c1nccc2ccccc12 (stereo not given)	-0.02	i	i	-21.0	i	i	.	.	.
Cc1ccc(C(=O)Nc2cccc(O)c2)cc1S(=O)(=O)N1CCCCCC1	-0.56	i	i	-5.0	i	i	.	.	.
Cc1c(NC(=O)[C@@H](NC(=O)c2ccc(Cl)c([N+](=O)[O-])c2)C(C)C)c(=O)n(-c2ccccc2)n1C	.	.	i	.	.	.	.	.	.
CCOC(=O)c1c(NC(=O)CSc2nnc(C)c(=O)[nH]2)sc(C)c1-c1ccc(C)cc1	0.03	i	i	-15.2	i	i	i	i	i
CSc1ccccc1NC(=O)CSCc1ccc(C)cc1	-5.07*	i	i	-7.7	i	i	i	i	i
COc1ccc(/C=C2/CSC/C(=C/c3ccc(OC)c(OC)c3)C2=O)cc1OC	.	.	i	.	.	.	.	.	.
C=CC[C@H](CC(=O)NCCO)C(=O)NCCOC(=O)[C@@H](CC=C)Cc1ccc(F)cc1	.	.	i	.	.	.	.	.	.
CCOC(=O)C1CCN(S(=O)(=O)c2ccc3c(c2)N(C(C)=O)CC(C)S3)CC1 (stereo not given)	-0.96	i	i	-10.8	i	i	.	.	.
CC(C)C(=O)Nc1cc2c3c(c1)CCN3C(=O)CC2	0.07	i	i	-3.6	i	i	.	.	.
Cc1ccc(C#N)c(SCc2cccc(Br)c2)n1	0.53	-11.5*	i	-4.1	i	i	42.0%*	i	48.5%*
O=C(c1cc(F)ccc1F)C1CCCN(C(=O)c2ccc3nccnc3c2)C1 (stereo not given)	1.04	i	i	-12.4	i	i	.	.	.
Cc1ccc2nc(-c3ccc(NC(=O)CN4C(=O)NC(C)(c5ccc(OC(F)F)cc5)C4=O)cc3)sc2c1 (stereo not given)	-0.7	i	i	-10.9	i	i	.	.	.
Cc1ccc2c(c1)N(C(=O)CCC(=O)Nc1ccccc1Br)CC(C)O2 (stereo not given)	-0.03	i	i	-8.2	i	i	i	i	i
SMILES	Kir21 inh	KCNK9 block	KCNK3 block	hERG rescue	KCNQ1 act	KCNQ1 inh	KCNK9 inh conf	Kir21 sel	HEK293 Tl ctr
Cc1cc(C)c(C#N)c(SCc2cc3c(cc2Cl)OCO3)n1	-0.35	-8.48*	i	-3.6	i	i	35.5%*	i	36.5%*
COc1ccc(S(=O)(=O)N(C)C[C@H]2Oc3ccc(NC(=O)C4CC4)cc3C(=O)N([C@H](C)CO)C[C@@H]2C)cc1	.	.	i	.	.	.	.	.	.
CCOc1ccccc1CNS(=O)(=O)c1cc(-c2cc(C)no2)ccc1OC	-2.77	i	i	-5.3	i	i	.	.	.
Cc1ccc(C(C)C)c(OCCNCCc2ccccc2)c1	-9.89*	i	i	-17.7	i	i	i	50.5%*	i
CCn1nc(NS(=O)(=O)c2ccccc2[N+](=O)[O-])c2cc3cccc(C)c3nc21	2.15	i	i	-16.5	i	i	.	.	.
COC(=O)C(C)Oc1ccc(Cl)c(CN2OCC(C)(C)C2=O)c1 (stereo not given)	0.27	i	i	-13.8	i	i	.	.	.
COc1cc(C(C)=O)ccc1OCC(=O)Nc1cc(S(=O)(=O)N2CCOCC2)ccc1N1CCCC1	.	.	i	.	.	.	.	.	.
O=S1(=O)N(Cc2ccccc2F)CCCN1Cc1c(F)cccc1Cl	-0.06	-14.5*	i	-5.2	i	i	67.5%*	i	34.0%*
COc1ccc(-c2cc(C(=O)N3CCN(c4ncccn4)CC3)c3ccccc3n2)cc1OC	.	.	i	.	.	.	.	.	.
COC(=O)c1ccc(OC(C)C(=O)c2ccc(C)cc2)cc1 (stereo not given)	0.71	i	i	-9.1	i	i	.	.	.
COc1cccc(CN(C)c2nc(-c3cccs3)nc3ccccc23)c1	-0.54	-9.23*	i	-22.2	i	i	54.5%*	i	41.0%*

Source: PubChem
